According to BindingDB's records for doi:10.1021/acs.jmedchem.9b01336 (University of Naples Federico II, 2020):

What was measured:
[1] = target: T1, Proto-oncogene tyrosine-protein kinase receptor Ret (Homo sapiens, UniProt P07949); test: Inhibition of RET isoform 9 M918T mutant in human MZ-CRC-1 cells assessed as reduction in cell proliferation supplemented with fresh medium containing compound for every 2 to 3 days and measured during compound dosing
How it was run: (§1)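 TT (200000/well) or MZ-CRC-1 (100000/well) seeded in 10% FCS; drug or vehicle from next day, refreshed every 2–3 days; counted every 2–3 days; IC50 by curve fitting of last-day growth.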
Target sequence in this assay (P07949 29-1114 M918T limits assumed): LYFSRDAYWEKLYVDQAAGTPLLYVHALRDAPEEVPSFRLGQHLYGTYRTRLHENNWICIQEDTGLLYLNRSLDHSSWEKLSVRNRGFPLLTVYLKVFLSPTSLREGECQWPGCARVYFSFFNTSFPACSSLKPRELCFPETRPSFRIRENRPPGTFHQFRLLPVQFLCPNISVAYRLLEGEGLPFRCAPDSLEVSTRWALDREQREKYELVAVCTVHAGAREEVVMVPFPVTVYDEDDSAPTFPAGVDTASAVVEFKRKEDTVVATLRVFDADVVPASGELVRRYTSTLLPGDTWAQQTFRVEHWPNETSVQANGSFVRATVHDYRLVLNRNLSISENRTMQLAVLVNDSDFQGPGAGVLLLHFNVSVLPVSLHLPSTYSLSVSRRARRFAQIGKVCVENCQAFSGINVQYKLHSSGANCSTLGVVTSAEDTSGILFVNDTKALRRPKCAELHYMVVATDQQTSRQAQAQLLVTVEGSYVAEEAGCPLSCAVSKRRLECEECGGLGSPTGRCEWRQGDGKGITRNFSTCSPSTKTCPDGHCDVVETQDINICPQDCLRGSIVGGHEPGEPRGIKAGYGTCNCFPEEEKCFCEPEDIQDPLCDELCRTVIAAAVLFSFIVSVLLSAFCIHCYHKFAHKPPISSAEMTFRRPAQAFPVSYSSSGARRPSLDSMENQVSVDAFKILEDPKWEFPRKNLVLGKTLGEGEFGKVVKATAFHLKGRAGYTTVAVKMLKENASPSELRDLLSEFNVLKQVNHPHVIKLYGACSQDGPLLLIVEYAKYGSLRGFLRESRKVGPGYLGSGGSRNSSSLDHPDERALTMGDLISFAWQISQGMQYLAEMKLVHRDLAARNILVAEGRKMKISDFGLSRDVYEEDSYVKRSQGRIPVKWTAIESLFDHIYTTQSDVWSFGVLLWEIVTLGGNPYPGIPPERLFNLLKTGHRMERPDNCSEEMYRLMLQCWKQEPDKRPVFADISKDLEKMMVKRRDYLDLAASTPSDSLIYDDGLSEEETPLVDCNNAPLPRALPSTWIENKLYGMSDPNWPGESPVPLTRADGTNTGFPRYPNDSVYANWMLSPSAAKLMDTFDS

[2] = target: T1, Proto-oncogene tyrosine-protein kinase receptor Ret; test: Inhibition of RET isoform 9 C634W mutant in human TT cells assessed as reduction in cell proliferation supplemented with fresh medium containing compound for every 2 to 3 days and measured during compound dosing; how it was run: as §1
Target sequence in this assay (P07949 29-1114 C634W limits assumed): as the sequence (P07949 29-1114 M918T limits assumed) above, with C606W, T890M counted along it

[3] = target: T1, Proto-oncogene tyrosine-protein kinase receptor Ret; test: Inhibition of CCDC6/RET in human TPC1 cells assessed as reduction in cell proliferation supplemented with fresh medium containing compound for every 2 to 3 days and measured during compound dosing
Target sequence in this assay (P07949 whole entry, looked up, canonical isoform): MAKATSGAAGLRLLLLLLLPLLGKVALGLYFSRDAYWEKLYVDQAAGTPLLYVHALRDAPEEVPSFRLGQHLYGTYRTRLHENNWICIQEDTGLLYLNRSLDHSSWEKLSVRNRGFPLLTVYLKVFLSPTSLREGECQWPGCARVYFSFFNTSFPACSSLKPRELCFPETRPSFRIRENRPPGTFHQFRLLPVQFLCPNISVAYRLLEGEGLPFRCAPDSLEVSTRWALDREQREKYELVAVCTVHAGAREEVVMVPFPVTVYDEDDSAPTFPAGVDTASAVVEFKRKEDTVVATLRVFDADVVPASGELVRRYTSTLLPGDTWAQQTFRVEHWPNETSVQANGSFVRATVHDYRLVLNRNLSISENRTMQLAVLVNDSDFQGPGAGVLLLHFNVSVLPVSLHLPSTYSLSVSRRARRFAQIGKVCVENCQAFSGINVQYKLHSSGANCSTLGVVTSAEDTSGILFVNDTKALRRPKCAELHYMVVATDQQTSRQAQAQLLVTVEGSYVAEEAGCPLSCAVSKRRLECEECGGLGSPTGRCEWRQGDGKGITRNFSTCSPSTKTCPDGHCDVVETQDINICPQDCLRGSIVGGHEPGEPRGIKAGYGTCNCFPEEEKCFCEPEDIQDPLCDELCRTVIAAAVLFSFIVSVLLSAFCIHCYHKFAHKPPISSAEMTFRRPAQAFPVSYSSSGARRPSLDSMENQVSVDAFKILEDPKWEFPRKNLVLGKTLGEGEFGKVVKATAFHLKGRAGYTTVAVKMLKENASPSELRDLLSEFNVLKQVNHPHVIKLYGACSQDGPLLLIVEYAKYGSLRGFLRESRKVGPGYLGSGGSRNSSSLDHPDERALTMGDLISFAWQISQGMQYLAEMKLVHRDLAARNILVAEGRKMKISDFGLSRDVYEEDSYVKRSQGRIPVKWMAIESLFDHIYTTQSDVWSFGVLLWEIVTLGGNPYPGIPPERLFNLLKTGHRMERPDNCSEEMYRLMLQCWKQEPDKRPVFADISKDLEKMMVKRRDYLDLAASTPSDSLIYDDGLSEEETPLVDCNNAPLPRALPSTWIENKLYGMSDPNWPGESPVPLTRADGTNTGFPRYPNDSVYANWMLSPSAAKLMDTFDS

[4] = target: T1, Proto-oncogene tyrosine-protein kinase receptor Ret; test: Inhibition of CCDC6/RET in human LC2/ad cells assessed as reduction in cell proliferation supplemented with fresh medium containing compound for every 2 to 3 days and measured during compound dosing
Target sequence in this assay (P07949 whole entry, looked up, canonical isoform): as above

[5] = Inhibition of RET isoform 15 C634R mutant (unknown origin) expressed in mouse BAF3 cells assessed as reduction in cell proliferation supplemented with fresh medium containing compound for every 2 to 3 days and measured daily
[6] = Inhibition of RET isoform 15 M918T mutant (unknown origin) expressed in mouse BAF3 cells assessed as reduction in cell proliferation supplemented with fresh medium containing compound for every 2 to 3 days and measured daily
[7] = Inhibition of RET isoform 9 C634Y mutant (unknown origin) expressed in mouse NIH/3T3 cells assessed as reduction in cell proliferation supplemented with fresh medium containing compound for every 2 to 3 days measured at 2 days interval during compound dosing

Question: What does the source list for `CC(C)(C)c1cc(NC(=O)Cc2ccc(-n3cnc4cc(-c5ccc(S(C)(=O)=O)cc5)ccc43)cc2)no1`?
Answer: IC50 [1]: 0.67 nM; IC50 [2]: 0.67 nM; IC50 [3]: 0.67 nM; IC50 [4]: 0.67 nM; IC50 [5]: 1.7 nM; IC50 [6]: 1.6 nM; IC50 [7]: 4.2 nM
